Consider 5 compounds from ChEMBL document CHEMBL4342506 (ACS Med Chem Lett, 2020).

Activity calls are given as the source filed them. A value given as a limit tells only on which side of the number the result lay.

The target of one series is T1, Neutrophil elastase (Homo sapiens, UniProt P08246).
T1 sequence (P08246 whole entry): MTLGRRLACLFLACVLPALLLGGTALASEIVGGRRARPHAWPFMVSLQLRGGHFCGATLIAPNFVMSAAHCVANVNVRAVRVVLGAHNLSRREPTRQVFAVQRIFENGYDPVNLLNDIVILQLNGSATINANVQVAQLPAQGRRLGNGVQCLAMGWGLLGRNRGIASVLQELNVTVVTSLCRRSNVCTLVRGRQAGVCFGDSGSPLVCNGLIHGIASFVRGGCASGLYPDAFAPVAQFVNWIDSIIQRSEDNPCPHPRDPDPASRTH
In words: Inhibition of human neutrophil elastase using N-(OMe-succinyl)-Ala-Ala-Pro-Val-p-nitroanilide as substrate incubated for 15 mins followed by substrate addition and measured for every 30 sec for 30 mins by spectrophotometry.

For series [1], the system named is BEAS-2B. In words: Upregulation of IL-1beta in human BEAS2B cells incubated for 3 hrs by RT-qPCR analysis. A general note: In qPCR the cycle at which signal appears reflects the starting amount.
In series [2] the test system is BEAS-2B. In words: Cytoprotective activity in human BEAS2B cells assessed as reduction in HNE-induced cell death incubated for 24 hrs by MTT assay. The class given is functional, cell-based. The gist of the method: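 BEAS-2B bronchial epithelial cells were cotreated with compound and 100 nM HNE for 24 h, and viability was read with MTT reagent.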
A short description of series [3]: Metabolic stability in human liver microsome assessed as half life at 200 uM in presence of NADPH incubated for 24 hrs by HPLC-MS analysis. The class given is ADME. Conditions: liver microsomes.
The nature of series [4]: Stability in human serum at 200 uM incubated for 24 hrs by HPLC-MS analysis. The series is classed as ADME, cell-free. In a few lines: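 Compound was incubated in human serum at 37 °C and followed over 24 h.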
Series [5] is described as follows: Metabolic stability in human liver microsomes at 200 uM incubated for 24 hrs by HPLC-MS analysis. The series is classed as ADME, Microsome. The gist of the method:
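Compound was incubated with pooled human liver microsomes without NADPH for up to 24 h to assess NADPH-independent metabolism; mean ± SD, n = 3.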
In general terms: Liver microsomes are a subcellular fraction often used to study metabolism.

Broadly, the IC50 is the concentration that gives 50% inhibition. The low end stands for greater potency, the high end for weaker potency. A word on the EC50: it is the concentration at which the effect is half-maximal. `C/C=C1\NC(=O)[C@@H](NC(=O)[C@H](CCC(N)=O)NC(=O)CN2CCOCC2)[C@@H](C)OC(=O)[C@H](C(C)C)NC(=O)[C@H](Cc2ccc(O)cc2)N(C)C(=O)[C@H](Cc2ccccc2)N2C(=O)[C@H](CC[C@H]2O)NC1=O` returned an IC50 at Neutrophil elastase of 197 nM. Moreover, in the series on BEAS-2B [1], the result was inactive. Also, in the series on BEAS-2B [2], the EC50 was 185 nM.

As for `C/C=C1\NC(=O)[C@@H](NC(C)=O)[C@@H](C)OC(=O)[C@H](C(C)C)NC(=O)[C@H](Cc2ccc(O)cc2)N(C)C(=O)[C@H](Cc2ccccc2)N2C(=O)[C@H](CC[C@H]2O)NC1=O`, the IC50 at Neutrophil elastase is 10000 nM.

Broadly, the half-life is the time needed for the level to fall by half in the phase considered. In the case of `C/C=C1\NC(=O)[C@@H](NC(=O)[C@H](CCC(N)=O)NC(=O)CCCCC)[C@@H](C)OC(=O)[C@H](C(C)C)NC(=O)[C@H](Cc2ccc(O)cc2)N(C)C(=O)[C@H](Cc2ccccc2)N2C(=O)[C@H](CC[C@H]2O)NC1=O` [LYNGBYASTATIN 7], the half-life at 200 µM in series [3] was 2 h. Further, the Stability entry in series [4] and in series [5] was “Stable” each time. Besides, the outcome with BEAS-2B [1] was Active. Further, in the series with BEAS-2B [2], the EC50 amounted to 20 nM.

Turning to `C/C=C1\NC(=O)[C@@H](NC(=O)[C@H](CCC(N)=O)NC(=O)CC2CCCCC2)[C@@H](C)OC(=O)[C@H](C(C)C)NC(=O)[C@H](Cc2ccc(O)cc2)N(C)C(=O)[C@H](Cc2ccccc2)N2C(=O)[C@H](CC[C@H]2O)NC1=O`, half-maximal inhibition at Neutrophil elastase (IC50) required 103 nM. For the same compound, the outcome with BEAS-2B [1] was Active. Besides, the EC50 in the series with BEAS-2B [2] came to 91 nM.

At Neutrophil elastase, `C/C=C1\NC(=O)[C@@H](NC(=O)OC(C)(C)C)[C@@H](C)OC(=O)[C@H](C(C)C)NC(=O)[C@H](Cc2ccc(O)cc2)N(C)C(=O)[C@H](Cc2ccccc2)N2C(=O)[C@H](CC[C@H]2O)NC1=O` yielded an IC50 of more than 10000 nM.
